Measurements published in ChEMBL document CHEMBL4706580, “4-Amino-1,2,4-triazole-3-thione-derived Schiff bases as metallo-β-lactamase inhibitors” (Eur J Med Chem, 2020).
The source made the active and inactive calls. The calls are words filed in the database; no cut-off is given here.

Columns and labels:
[1] = Inhibition of beta-lactamase IMP-1 (unknown origin) expressed in Escherichia coli LZ2310 assessed as potentiation of ceftazidime antibacterial activity by measuring ceftazidime induced diameter of inhibition zone at 320 uM incubated for 18 hrs by disk diffusion method (reference value: 9 mm)
Outline: (§1)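 Efflux-deficient E. coli LZ2310 (NorE, MdfA, AcrA knocked out) carrying pLB-II with the cloned MBL gene. Mueller-Hinton, CLSI disk diffusion; antibiotic disks (30 µg cefoxitin for VIM-2, 10 µg ampicillin for VIM-4, 30 µg ceftazidime for NDM-1/IMP-1) loaded with inhibitor in DMSO (≤15 µL). Zone diameter after 18 h, 35 ± 1 °C; DMSO and 220 µg EDTA controls. Triplicate.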

[2] = Inhibition of beta-lactamase NDM-1 (unknown origin) expressed in Escherichia coli LZ2310 assessed as potentiation of ceftazidime antibacterial activity by measuring ceftazidime induced diameter of inhibition zone at 320 uM incubated for 18 hrs by disk diffusion method (reference value: 15 mm); outline: as §1
[3] = Inhibition of beta-lactamase IMP-1 (unknown origin) expressed in Escherichia coli BL21(DE3) using imipenem as substrate by measuring substrate hydrolysis by spectrophotometric analysis
Outline: (§2)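 Purified enzyme (overproduced in E. coli BL21(DE3), pET-9a; ion-exchange and gel filtration), 1-70 nM final. Reporter substrate 150 μM imipenem, read at 300 nm, 30 °C, 50 mM HEPES pH 7.5. Single-point screen at 100 or 200 μM; Ki from v0/vi vs [I] (0.5–1,000 μM final) assuming competitive inhibition, or Dixon plot. Triplicate.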

[4] = Inhibition of beta-lactamase VIM-2 (unknown origin) expressed in Escherichia coli LZ2310 assessed as potentiation of cefoxitin antibacterial activity by measuring cefoxitin induced diameter of inhibition zone at 320 uM incubated for 18 hrs by disk diffusion method (reference value: 14 mm); outline: as §1
[5] = Inhibition of beta-lactamase VIM2 (unknown origin) expressed in Escherichia coli BL21(DE3) using imipenem as substrate by measuring substrate hydrolysis at 100 uM by spectrophotometric analysis; outline: as §2
[6] = Inhibition of beta-lactamase L1 (unknown origin) expressed in Escherichia coli BL21(DE3) using nitrocefin as substrate by measuring substrate hydrolysis at 100 uM preincubated for 30 mins by spectrophotometric analysis
Outline: (§3)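 Enzyme 0.2–0.8 nM in 25 mM HEPES pH 7.5 with 50 μM ZnCl2 final, pre-incubated 30 min at 21 °C with inhibitor (100 μM screen). Nitrocefin 100 μM final, read at 482 nm, 30 °C. Residual activity vs three uninhibited samples; Ki (1–100 μM inhibitor) from Hanes linearization, competitive model. Triplicate.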

[7] = Inhibition of beta-lactamase VIM-2 (unknown origin) expressed in Escherichia coli XL-1 assessed as potentiation of cefoxitin antibacterial activity by measuring cefoxitin induced diameter of inhibition zone at 320 uM incubated for 18 hrs by disk diffusion method (reference value: 8 mm)
Outline: (§4)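 Wild-type efflux E. coli XL-1 Blue transformed with pLB-II-VIM-2. Mueller-Hinton disk diffusion per CLSI, 30 µg cefoxitin disks loaded with inhibitor dissolved in DMSO (≤15 µL). Growth-inhibition zone measured after 18 h at 35 ± 1 °C; DMSO negative and 220 µg EDTA positive controls. Triplicate.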

[8] = Inhibition of beta-lactamase NDM1 (unknown origin) expressed in Escherichia coli BL21(DE3) using cefotaxime/nitrocefin as substrate by measuring substrate hydrolysis by spectrophotometric analysis
Outline: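 His-tagged enzyme from E. coli BL21(DE3) pET-15b, affinity-purified, 1-70 nM final. Reporter substrate 120 μM cefotaxime (260 nm) or 100 μM nitrocefin (482 nm), 30 °C, 50 mM HEPES pH 7.5. Inhibitor 0.5–1,000 μM final; competitive Ki from v0/vi vs [I] slope or Dixon plot. Triplicate.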

[9] = Inhibition of beta-lactamase VIM4 (unknown origin) expressed in Escherichia coli BL21(DE3) using imipenem as substrate by measuring substrate hydrolysis by spectrophotometric analysis; outline: as §2
[10] = Inhibition of beta-lactamase VIM2 (unknown origin) expressed in Escherichia coli BL21(DE3) using imipenem as substrate by measuring substrate hydrolysis at 200 uM by spectrophotometric analysis; outline: as §2
[11] = Inhibition of beta-lactamase L1 (unknown origin) expressed in Escherichia coli BL21(DE3) using nitrocefin as substrate by measuring substrate hydrolysis at 200 uM preincubated for 30 mins by spectrophotometric analysis
[12] = Inhibition of beta-lactamase NDM1 (unknown origin) expressed in Escherichia coli BL21(DE3) using cefotaxime/nitrocefin as substrate by measuring substrate hydrolysis at 200 uM by spectrophotometric analysis
[13] = Inhibition of beta-lactamase NDM1 (unknown origin) expressed in Escherichia coli BL21(DE3) using cefotaxime/nitrocefin as substrate by measuring substrate hydrolysis at 100 uM by spectrophotometric analysis
[14] = Inhibition of beta-lactamase VIM4 (unknown origin) expressed in Escherichia coli BL21(DE3) using imipenem as substrate by measuring substrate hydrolysis at 200 uM by spectrophotometric analysis; outline: as §2
[15] = Inhibition of beta-lactamase IMP-1 (unknown origin) expressed in Escherichia coli BL21(DE3) using imipenem as substrate by measuring substrate hydrolysis at 200 uM by spectrophotometric analysis; outline: as §2
[16] = Inhibition of beta-lactamase IMP-1 (unknown origin) expressed in Escherichia coli LZ2310 assessed as potentiation of ceftazidime antibacterial activity by measuring ceftazidime induced diameter of inhibition zone at 80 uM incubated for 18 hrs by disk diffusion method (reference value: 9 mm); outline: as §1
[17] = Inhibition of beta-lactamase IMP-1 (unknown origin) expressed in Escherichia coli BL21(DE3) using imipenem as substrate by measuring substrate hydrolysis at 100 uM by spectrophotometric analysis; outline: as §2
[18] = Inhibition of beta-lactamase VIM4 (unknown origin) expressed in Escherichia coli BL21(DE3) using imipenem as substrate by measuring substrate hydrolysis at 100 uM by spectrophotometric analysis; outline: as §2
[19] = target: Hydroxyacylglutathione hydrolase (Homo sapiens); assay: Inhibition of human Glyoxalase II expressed in Escherichia coli BL21 (DE3)
[20] = Inhibition of beta-lactamase VIM-2 (unknown origin) expressed in Escherichia coli LZ2310 assessed as potentiation of cefoxitin antibacterial activity by measuring cefoxitin induced diameter of inhibition zone at 240 uM incubated for 18 hrs by disk diffusion method (reference value: 14 mm); outline: as §1
[21] = Inhibition of beta-lactamase CphA (unknown origin) expressed in Escherichia coli BL21(DE3) using imipenem as substrate by measuring substrate hydrolysis by spectrophotometric analysis
Outline: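 Enzyme 0.2–0.8 nM in 15 mM cacodylate pH 6.5, no added zinc, pre-incubated 30 min at 21 °C with inhibitor (100 μM screen). Imipenem substrate added from 10 mM stock; hydrolysis at 300 nm, 30 °C. Residual activity vs three uninhibited samples; Ki (1–100 μM inhibitor) by Hanes linearization, competitive model. Triplicate.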

[22] = Inhibition of beta-lactamase L1 (unknown origin) expressed in Escherichia coli BL21(DE3) using nitrocefin as substrate by measuring substrate hydrolysis preincubated for 30 mins by spectrophotometric analysis; outline: as §3
[23] = Inhibition of beta-lactamase VIM2 (unknown origin) expressed in Escherichia coli BL21(DE3) using imipenem as substrate by measuring substrate hydrolysis by spectrophotometric analysis; outline: as §2
HUVEC = assay: Cytotoxicity in human HUVEC cells assessed as reduction in cell viability upto 100 uM incubated for 72 hrs by MTT assay; type: cell-based
[24] = Inhibition of beta-lactamase VIM-2 (unknown origin) expressed in Escherichia coli XL-1 assessed as potentiation of cefoxitin antibacterial activity by measuring cefoxitin induced diameter of inhibition zone at 240 uM incubated for 18 hrs by disk diffusion method (reference value: 8 mm); outline: as §4
HeLa = assay: Cytotoxicity in human HeLa cells assessed as cell lysis upto 250 uM incubated for 72 hrs by membrane integrity assay; type: cell-based

Structure (SMILES)	Ki [3]	inhibition [5]	inhibition [6]	Ki [8]	Ki [9]	inhibition [10]	inhibition [11]	inhibition [12]	inhibition [13]	inhibition [14]	inhibition [15]	inhibition zone (IZ) [16]	inhibition [18]	also measured
O=C(O)c1ccccc1/C=N/n1c(-c2cccc(Cl)c2)n[nH]c1=S	58 µM	inactive	60%	7.5 µM	2 µM	inactive								inhibition zone (IZ) [1]: 9 mm; inhibition zone (IZ) [2]: 15 mm; inhibition zone (IZ) [4]: 14 mm; inhibition zone (IZ) [7]: 8 mm
S=c1[nH]nc(Cc2ccc3ccccc3c2)n1/N=C/c1ccc(OCc2ccccc2)cc1		inactive	inactive			inactive	inactive	inactive	inactive	inactive	inactive	9 mm	inactive	inhibition [17]: inactive
Cc1ccccc1-c1n[nH]c(=S)n1/N=C/c1ccccc1C(=O)O	58 µM			110 µM	1.6 µM									IC50 [19]: 25.8 µM; inhibition zone (IZ) [20]: 20 mm; Ki [21]: 120 µM; Ki [22]: 40 µM; Ki [23]: 3 µM; Activity (HUVEC): Non-Toxic; inhibition zone (IZ) [24]: 9 mm; Activity (HeLa): Non-Toxic
S=c1[nH]nc(-c2cc3ccccc3[nH]2)n1/N=C/c1ccc(OCc2ccccc2)cc1		inactive	inactive			inactive	inactive	inactive	inactive	inactive	60%	9 mm	inactive	
